How the values were obtained:
Trypanosoma cruzi [1] = assay: Trypanocidal activity against Trypanosoma cruzi IRHOD/CO/2008/SN3 DTU 1 epimastigotes after 48 hrs by resazurin dye based assay; assay type: functional, organism-based; details: IRHOD/CO/2008/SN3 DTU 1, 48 h
Summary of the method: (§1)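 Exponential-phase epimastigotes were seeded at 5×10^5 mL^-1 with compounds at 100–0.2 µM (DMSO 0.01% v/v) at 28 °C. After 48 h, resazurin was added for another 24 h. SDS was then added and absorbance read at 570 and 600 nm.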

[2] = Selectivity index, ratio of IC50 for African green monkey Vero cells to IC50 for Trypanosoma cruzi TINF/CH/1956/Tulahuen DTU 6 epimastigotes; assay type: toxicity; details: read-out: Ratio IC50
Summary of the method: (§2)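 SI is Vero IC50 divided by the IC50 for the stated parasite form. For Vero cytotoxicity, cells were seeded at 1.25×10^4 mL^-1 with compounds at 1000–1 µM, incubated 48 h, then given resazurin for a further 24 h (72 h total), with absorbance read at 570/600 nm. Triplicate, four determinations.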

[3] = Selectivity index, ratio of IC50 for African green monkey Vero cells to IC50 for Trypanosoma cruzi MHOM/Pe/2011/Arequipa DTU 5 epimastigotes; assay type: toxicity; details: read-out: Ratio IC50; summary of the method: as §2
Trypanosoma cruzi [4] = assay: Trypanocidal activity against Trypanosoma cruzi MHOM/Pe/2011/Arequipa DTU 5 epimastigotes after 48 hrs by resazurin dye based assay; assay type: functional, organism-based; details: MHOM/Pe/2011/Arequipa DTU 5, 48 h; summary of the method: as §1
Vero = assay: Cytotoxicity against African green monkey Vero cells assessed as reduction in cell viability after 72 hrs by resazurin dye based assay; details: Chlorocebus sabaeus
Summary of the method: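 Vero monkey kidney cells grown at 37 °C, 5 % CO2, in RPMI with 10 % heat-inactivated FBS. Seeded at 1.25 × 10^4 mL-1 with compound at 1000 to 1 µM (DMSO 0.01 % v/v). After 48 h, resazurin added for a further 24 h, then SDS. Absorbance read at 570/600 nm. IC50 from triplicates in four separate determinations.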

Trypanosoma cruzi [5] = assay: Trypanocidal activity against Trypanosoma cruzi TINF/CH/1956/Tulahuen DTU 6 epimastigotes after 48 hrs by resazurin dye based assay; assay type: functional, organism-based; details: TINF/CH/1956/Tulahuen DTU 6, 48 h; summary of the method: as §1
[6] = Selectivity index, ratio of IC50 for African green monkey Vero cells to IC50 for Trypanosoma cruzi IRHOD/CO/2008/SN3 DTU 1 epimastigotes; assay type: toxicity; details: read-out: Ratio IC50; summary of the method: as §2

SMILES | IC50 (Trypanosoma cruzi [1]) [µM] | selectivity ratio [2] | selectivity ratio [3] | IC50 (Trypanosoma cruzi [4]) [µM] | IC50 (Vero) [µM] | IC50 (Trypanosoma cruzi [5]) [µM] | selectivity ratio [6]
O=C(CCN1CCN(c2ccc(F)cc2)CC1)c1ccc(Br)cc1 | 56.8 | 2 | 4.4 | 22.5 | 99.5 | 49.5 | 1.8
Cc1ccc(C(=O)CCN2CCN(c3ccc(C(F)(F)F)cc3)CC2)cc1 | 17.6 | 6.2 | 9.8 | 14.2 | 140 | 22.5 | 7.9
O=C(CCN1CCN(c2ccc(C(F)(F)F)cc2)CC1)c1ccc(F)c(Cl)c1 | 45 | 2.6 | 3.4 | 21.6 | 74.5 | 29 | 1.7
O=C(CCN1CCN(c2ccc(C(F)(F)F)cc2)CC1)c1ccc(OC(F)(F)F)cc1 | 38.4 | 0.8 | 1.3 | 51.2 | 64.9 | 86.3 | 1.7
O=C(CCN1CCN(c2ccc(Cl)cc2)CC1)c1ccc(C(F)(F)F)cc1 | 38.2 | 1.4 | 1 | 52.7 | 54.2 | 39.1 | 1.4
COc1ccc(C(=O)CCN2CCN(c3ccc(C(F)(F)F)cc3)CC2)cc1OC | 27.8 | 7.2 | 4.1 | 59 | 242 | 33.9 | 8.7
O=C(CCN1CCN(c2ccc(C(F)(F)F)cc2)CC1)c1ccc(Cl)c(F)c1 | 49.1 | 1.1 | 2.7 | 27.6 | 74.3 | 66.7 | 1.5
O=C(CCN1CCN(c2ccc(Cl)cc2)CC1)c1ccc(F)c(Br)c1 | 35.1 | 6.7 | 7.7 | 26.6 | 206 | 30.6 | 5.9
COc1ccc(C(=O)CCN2CCN(Cc3cccc(C)c3)CC2)cc1OC | 24.1 | 1.8 | 2.7 | 19.4 | 52 | 28.4 | 2.2
O=C(CCN1CCN(c2ccc(Cl)cc2)CC1)c1ccc(Br)cc1 | 26.4 | 2.5 | 1.2 | 42.5 | 52.1 | 20.9 | 2
O=C(CCN1CCN(c2ccc([N+](=O)[O-])cc2)CC1)c1ccc(OC(F)(F)F)cc1 | 95 | 1.8 | 2.3 | 41.1 | 93.2 | 52.1 | 1
COc1ccc(C(=O)CCN2CCN(c3ccc(F)cc3)CC2)cc1OC | 61.5 | 1.7 | 1.1 | 154 | 175 | 103 | 2.8
COc1ccc(C(=O)CCN2CCN(Cc3cccc(F)c3)CC2)cc1OC | 48 | 0.6 | 0.5 | 49 | 22.4 | 40.8 | 0.5
O=C(CCN1CCN(c2ccc(C(F)(F)F)cc2)CC1)c1ccc(F)c(F)c1 | 28.8 | 0.3 | 0.4 | 33.4 | 14 | 54.1 | 0.5
O=C(CCN1CCN(c2ccc([N+](=O)[O-])cc2)CC1)c1ccc(F)c(Cl)c1 | 51 | 2.8 | 3.4 | 34.2 | 116 | 41.5 | 2.3
O=C(CCN1CCN(c2ccc(C(F)(F)F)cc2)CC1)c1ccc(C(F)(F)F)cc1 | 34.7 | 1.1 | 2 | 24.3 | 49.2 | 43 | 1.4
O=C(CCN1CCN(c2ccc([N+](=O)[O-])cc2)CC1)c1ccc(F)cc1 | 54.5 | 1.4 | 1.7 | 65.8 | 110 | 78.1 | 2

SMILES | IC50 (Trypanosoma cruzi [1]) [µM] | selectivity ratio [2] | selectivity ratio [3] | IC50 (Trypanosoma cruzi [4]) [µM] | IC50 (Vero) [µM] | IC50 (Trypanosoma cruzi [5]) [µM] | selectivity ratio [6]
O=C(CCN1CCN(c2ccc([N+](=O)[O-])cc2)CC1)c1ccc(Br)cc1 | 39.7 | 1.7 | 2.9 | 27.2 | 79.8 | 46.2 | 2
O=C(CCN1CCN(c2ccc(F)cc2)CC1)c1ccc(OC(F)(F)F)cc1 | 27.6 | 1.3 | 0.8 | 85.4 | 70.3 | 52.6 | 2.5
O=C(CCN1CCN(c2ccccc2F)CC1)c1ccc(F)cc1 | 52.6 | 0.9 | 1.3 | 37.9 | 49.5 | 53.5 | 0.9
O=C(CCN1CCN(c2ccc(Cl)cc2)CC1)c1ccc(F)c(Cl)c1 | 29.5 | 3.9 | 2.5 | 45.5 | 114 | 29.1 | 3.9
O=C(CCN1CCN(c2ccc(F)cc2)CC1)c1ccc(Cl)c(F)c1 | 75.3 | 2.3 | 2.7 | 39.5 | 105 | 46.2 | 1.4
O=C(CCN1CCN(c2ccc(F)cc2)CC1)c1ccc(C(F)(F)F)cc1 | 66.4 | 0.5 | 0.8 | 36.9 | 28.5 | 60.3 | 0.4
Cc1ccc(C(=O)CCN2CCN(c3ccc(F)cc3)CC2)cc1 | 78.8 | 2.2 | 1.3 | 43.5 | 55.4 | 25 | 0.7
O=C(CCN1CCN(c2ccc(Cl)cc2)CC1)c1ccc(OC(F)(F)F)cc1 | 34.1 | 1.5 | 2.3 | 42.2 | 95.6 | 61.8 | 2.8
O=C(CCN1CCN(c2ccc(C(F)(F)F)cc2)CC1)c1ccc(Br)cc1 | 28.3 | 2.8 | 2.6 | 30 | 78.8 | 28.5 | 2.8
O=C(CCN1CCN(c2ccc([N+](=O)[O-])cc2)CC1)c1ccc(C(F)(F)F)cc1 | 20 | 5 | 5.6 | 13.5 | 75.7 | 15.1 | 3.8
O=C(CCN1CCN(c2ccc([N+](=O)[O-])cc2)CC1)c1ccc(F)c(F)c1 | 160 | 2.3 | 1.4 | 85.2 | 122 | 53.1 | 0.8
O=C(CCN1CCN(c2ccc(C(F)(F)F)cc2)CC1)c1ccc(F)c(Br)c1 | 20.8 | 2.6 | 1.4 | 46.6 | 66.8 | 25.6 | 3.2
O=C(CCN1CCN(c2ccc(C(F)(F)F)cc2)CC1)c1ccccc1 | 16.2 | 0.6 | 1.2 | 12.8 | 15.7 | 24.9 | 1
O=C(CCN1CCN(c2ccc(Cl)cc2)CC1)c1ccc(Cl)c(F)c1 | 51.6 | 3.2 | 4.2 | 42 | 175 | 55.5 | 3.4
COc1ccc(C(=O)CCN2CCN(Cc3ccccc3)CC2)cc1OC | 55.2 | 1 | 1.6 | 29.5 | 47.5 | 46.2 | 0.9
O=C(CCN1CCN(c2ccc(F)cc2)CC1)c1ccc(F)c(Br)c1 | 42.4 | 8.5 | 9.1 | 38.8 | 352 | 41.4 | 8.3
O=C(CCN1CCN(c2ccc([N+](=O)[O-])cc2)CC1)c1ccc(Cl)c(F)c1 | 32.4 | 5.7 | 3.8 | 23.8 | 89.2 | 15.5 | 2.8
